The list is not random: actives were taken first. Their share in the collection is about 3.7%.
KCNK9 block: blocks the human KCNK9 two-pore domain potassium channel; B-score at 10 µM; HEK293 KCNK9, FluxOR thallium flux fluorescence; stronger effect = lower value; hit rate 1.2% among 310,000; Q9NPC2;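 active = ratio B-score over 3 SD below the library mean, with starting fluorescence within 5 SD of its mean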;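 note: negative B-score means less thallium flux so channel inhibition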
KCNK3 inh: human KCNK3 channel inhibition, primary screen. AID 602410. hit rate 0.84% among 340,000. CHO-KCNK3 thallium flux, FluxOR fluorescence; stronger effect = lower value. B-score at 10 µM. O14649;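 active = B-score under library mean minus 4 SD, starting fluorescence ratio at most library mean plus 5 SD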;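 note: more negative B-score means stronger inhibition of thallium flux through KCNK3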
Kir21 inh: Kir2.1 (mouse) channel inhibition; P35561; AID 1672; B-score at 10 µM; HEK293-Kir2.1, FluxOR thallium flux fluorescence; stronger effect = lower value; hit rate 0.85% among 310,000;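 active = fluorescence ratio B-score at or below minus 3 SD of library scores, with starting-brightness B-score within 2 SD, cut at about -4.2 in these data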;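 note: channel flux triggered by added potassium and thallium sulfate stimulus; B-score of peak minus minimum fluorescence over baseline after thallium stimulus; more negative B-score means stronger Kir2.1 block with less thallium influx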
KCNQ1 pot: potentiates or activates the human KCNQ1 potassium channel. P51787. CHO-K1 KCNQ1, thallium flux FluxOR fluorescence; stronger effect = higher value. B-score at 10 µM. hit rate 0.35% among 310,000. AID 2648;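 active = fluorescence ratio B-score, a plate-corrected score, at least three library SD, with initial intensity B-score within 5 SD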
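Material: CHO-K1 cells stably expressing KCNQ1. Medium: assay buffer for compound exposure, DMSO matched across wells. Reagent: K+/Tl+ depolarizing stimulus. Compound dosing: single-concentration screen. Times: 37 °C overnight plating, 90-min dark dye load, 20-min compound pretreatment. Technique: FluxOR Tl+ flux fluorescence.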
KCNQ1 block: human KCNQ1 channel inhibition. P51787. CHO-K1 KCNQ1, FluxOR thallium flux fluorescence; stronger effect = higher value. B-score at 10 µM. hit rate 1.3% among 310,000;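 active = compounds whose thallium flux B-score, printed positive for inhibition, exceeds three library SD while starting fluorescence stays within three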;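 note: channel opened by potassium depolarization with thallium stimulus after 20 min compound exposure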
hERG rescue: hERG (human) protection from proarrhythmic block; Q12809; CHO-hERG, FluxOR thallium flux, dofetilide IC70 present; activation (rescue from dofetilide block), less the hit threshold, % at 10 µM; hit rate 0.51% among 310,000; AID 1511;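 active = activation above the mean of controls blocked by dofetilide plus 5 SD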;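 note: thallium influx through hERG after potassium depolarization seen as dye fluorescence rise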
Target sequence (Q12809 whole entry, looked up): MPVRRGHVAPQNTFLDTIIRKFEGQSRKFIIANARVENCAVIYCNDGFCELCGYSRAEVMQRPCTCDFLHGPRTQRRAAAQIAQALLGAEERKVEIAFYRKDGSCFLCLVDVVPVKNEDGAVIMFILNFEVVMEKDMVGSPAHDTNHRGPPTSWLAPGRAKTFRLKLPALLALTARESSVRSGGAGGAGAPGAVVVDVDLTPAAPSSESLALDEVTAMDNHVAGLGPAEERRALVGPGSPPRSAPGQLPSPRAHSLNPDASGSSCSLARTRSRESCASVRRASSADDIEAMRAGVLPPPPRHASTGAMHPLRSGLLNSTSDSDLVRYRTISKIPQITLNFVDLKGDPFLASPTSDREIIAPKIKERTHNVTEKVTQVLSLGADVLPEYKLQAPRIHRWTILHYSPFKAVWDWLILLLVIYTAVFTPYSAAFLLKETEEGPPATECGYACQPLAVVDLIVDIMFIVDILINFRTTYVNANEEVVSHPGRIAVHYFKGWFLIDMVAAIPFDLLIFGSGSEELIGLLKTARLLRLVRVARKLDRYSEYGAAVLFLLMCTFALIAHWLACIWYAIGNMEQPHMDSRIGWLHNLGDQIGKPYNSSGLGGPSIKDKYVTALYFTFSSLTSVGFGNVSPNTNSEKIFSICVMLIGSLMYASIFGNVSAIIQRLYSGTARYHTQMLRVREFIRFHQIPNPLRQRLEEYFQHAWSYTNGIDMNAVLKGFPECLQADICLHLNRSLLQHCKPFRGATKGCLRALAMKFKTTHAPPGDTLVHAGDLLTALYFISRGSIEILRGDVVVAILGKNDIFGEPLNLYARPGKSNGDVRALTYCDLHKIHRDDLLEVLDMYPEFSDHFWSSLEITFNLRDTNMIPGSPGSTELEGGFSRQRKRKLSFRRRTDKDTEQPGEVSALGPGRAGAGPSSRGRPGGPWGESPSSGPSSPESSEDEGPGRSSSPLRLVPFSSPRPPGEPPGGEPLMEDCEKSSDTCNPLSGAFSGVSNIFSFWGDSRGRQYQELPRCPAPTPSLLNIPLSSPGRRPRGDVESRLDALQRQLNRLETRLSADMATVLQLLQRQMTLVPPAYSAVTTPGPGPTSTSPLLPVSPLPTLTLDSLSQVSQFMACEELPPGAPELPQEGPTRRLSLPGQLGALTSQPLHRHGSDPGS
Hits are given with their value.

`CC1Cc2c([nH]c3ccccc23)C2c3ccccc3CN12` (stereo unspecified) gave KCNK9 block inactive, KCNK3 inh inactive, Kir21 inh inactive, KCNQ1 pot inactive, KCNQ1 block inactive and hERG rescue inactive.
For Cc1ccc(Nc2nnc(-c3ccccc3N)o2)cc1C the results were KCNK9 block inactive, KCNK3 inh inactive, Kir21 inh inactive, KCNQ1 pot inactive, KCNQ1 block inactive and hERG rescue inactive.
COc1ccc2c(c1)CCCN2C(N)=Nc1ccc(Cl)cc1 was read as KCNK9 block inactive, KCNK3 inh inactive, Kir21 inh -7.6, KCNQ1 pot inactive, KCNQ1 block inactive and hERG rescue inactive.
Screening Cc1c(Cl)cccc1NC(=S)NC1CCN(Cc2ccccc2)CC1 returned KCNK9 block inactive, KCNK3 inh inactive, Kir21 inh inactive, KCNQ1 pot inactive, KCNQ1 block inactive and hERG rescue inactive.
`O=C1c2nccnc2C(=O)N1c1ccc(C(F)(F)F)cc1` gave KCNK9 block inactive, KCNK3 inh inactive, Kir21 inh inactive, KCNQ1 pot inactive, KCNQ1 block inactive and hERG rescue inactive.
COC(=O)C1=C(C)NC(=O)/C1=C\c1cc(C)n(-c2cccc(C)c2)c1C was read as KCNK9 block inactive, KCNK3 inh inactive, Kir21 inh inactive, KCNQ1 pot inactive, KCNQ1 block 9 and hERG rescue inactive.
Screening COc1ccc(C(CNS(=O)(=O)c2ccc(C)cc2)N2CCN(C)CC2)cc1 (stereo unspecified) returned KCNK9 block inactive, KCNK3 inh inactive, Kir21 inh inactive, KCNQ1 pot inactive, KCNQ1 block inactive and hERG rescue inactive.
Screening CCOc1ccc(CCNC(=O)c2cccc(S(=O)(=O)N3CCCCC3)c2)cc1OCC returned KCNK9 block inactive, KCNK3 inh inactive, Kir21 inh inactive, KCNQ1 pot inactive, KCNQ1 block inactive and hERG rescue inactive.
`CN(C)NC(=S)NC(=O)C12CC3CC(CC(C3)C1)C2` gave KCNK9 block inactive, KCNK3 inh inactive, Kir21 inh inactive, KCNQ1 pot inactive, KCNQ1 block inactive and hERG rescue inactive.
For Cc1ccccc1CC(=O)N1CCCC(CNC(=O)c2ccc(F)cc2)C1 (stereo unspecified) the results were KCNK9 block inactive, KCNK3 inh inactive, Kir21 inh inactive, KCNQ1 pot inactive, KCNQ1 block inactive and hERG rescue inactive.
Screening CN(CC(=O)Nc1ccc(F)cc1)C(=O)CN1C(=O)c2ccccc2C1=O returned KCNK3 inh inactive.
Oc1c(CN2CCOCC2)cc(-c2ccccc2)cc1CN1CCOCC1 was read as KCNK9 block inactive, KCNK3 inh inactive, Kir21 inh inactive, KCNQ1 pot inactive, KCNQ1 block inactive and hERG rescue 35.
COc1ccc(C/C(N)=N/OC(=O)COc2ccccc2C)cc1 was read as KCNK9 block inactive, KCNK3 inh inactive, Kir21 inh inactive, KCNQ1 pot inactive, KCNQ1 block inactive and hERG rescue inactive.
`COc1ccc(CNC(=S)Nc2ccc(F)c(Cl)c2)cc1OC` gave KCNK9 block inactive, KCNK3 inh inactive, Kir21 inh inactive, KCNQ1 pot inactive, KCNQ1 block inactive and hERG rescue 4.9.
Screening O=C(CCN1CCC(c2ccccc2)C1)c1ccccc1 (stereo unspecified) returned KCNK9 block inactive, KCNK3 inh inactive, Kir21 inh inactive, KCNQ1 pot inactive, KCNQ1 block inactive and hERG rescue inactive.
`COc1ccc(CN(C(=O)CSc2nnc(-c3ccccc3C)o2)c2ccc(F)cc2)cc1` gave KCNK9 block inactive, KCNK3 inh inactive, Kir21 inh inactive, KCNQ1 pot inactive, KCNQ1 block 6 and hERG rescue inactive.
O=C(COC(=O)/C=C/c1ccc([N+](=O)[O-])cc1)NCc1ccco1 was read as KCNK9 block inactive, KCNK3 inh inactive, Kir21 inh inactive, KCNQ1 pot inactive, KCNQ1 block inactive and hERG rescue inactive.
`Cc1ccc(-n2ncc3c2CCCC3NC(=O)c2csnn2)cc1C` (stereo unspecified) gave KCNK9 block inactive, KCNK3 inh inactive, Kir21 inh inactive, KCNQ1 pot inactive, KCNQ1 block inactive and hERG rescue 19.3.
For CCc1nnc(SCC(=O)Nc2ccccc2)nc1CC the results were KCNK9 block inactive, KCNK3 inh inactive, Kir21 inh inactive, KCNQ1 pot inactive, KCNQ1 block inactive and hERG rescue 4.9.
`O=C(Nc1ccccc1)c1nc2ccccc2s1` gave KCNK9 block inactive, KCNK3 inh inactive, Kir21 inh inactive, KCNQ1 pot inactive, KCNQ1 block inactive and hERG rescue inactive.
Screening CCOc1ccc(CN(C)C(=O)[C@H](C)NC(=O)c2ccco2)cc1OC returned KCNK9 block inactive, KCNK3 inh inactive, Kir21 inh inactive, KCNQ1 pot inactive, KCNQ1 block inactive and hERG rescue inactive.
Screening COc1ccccc1Nc1cc(C)nc(Nc2ccccc2OC)n1 returned KCNK3 inh inactive.
COc1ccc(N(CC(=O)Nc2ccc(Cc3ccncc3)cc2)S(=O)(=O)c2ccccc2)cc1 was read as KCNK9 block inactive, KCNK3 inh inactive, Kir21 inh inactive, KCNQ1 pot inactive, KCNQ1 block inactive and hERG rescue inactive.
Screening CC(C)C(=O)NCCc1nc2ccccc2n1CCc1ccccc1 returned KCNK9 block inactive, KCNK3 inh inactive, Kir21 inh inactive, KCNQ1 pot inactive, KCNQ1 block inactive and hERG rescue inactive.
COc1ccc(C2c3ccc4ccccc4c3Oc3ncn(CCCO)c(=N)c32)cc1OC (stereo unspecified) was read as KCNK9 block inactive, KCNK3 inh inactive, Kir21 inh inactive, KCNQ1 pot 9, KCNQ1 block inactive and hERG rescue inactive.
`Cc1ccc(-n2nc3c(N4CCC(C(=O)NCc5ccccc5C)CC4)nnc(C)c3c2C)cc1` gave KCNK9 block inactive, KCNK3 inh inactive, Kir21 inh inactive, KCNQ1 pot inactive, KCNQ1 block 7 and hERG rescue inactive.
`COc1ccc(N2C(=O)c3cccc4c(N(C)CCO)ccc(c34)C2=O)cc1` gave KCNK9 block inactive, KCNK3 inh inactive, Kir21 inh inactive, KCNQ1 pot inactive, KCNQ1 block 7 and hERG rescue inactive.
For COc1ccc(C2(C(=O)NCCc3ccccc3)CCCC2)cc1OC the results were KCNK9 block inactive, KCNK3 inh inactive, Kir21 inh inactive, KCNQ1 pot inactive, KCNQ1 block inactive and hERG rescue inactive.
`CCn1c(CCNC(=O)c2ccc(OC)cc2)nnc1SCc1ccc(Cl)c(Cl)c1` gave KCNK9 block inactive, KCNK3 inh inactive, Kir21 inh -6.5, KCNQ1 pot inactive, KCNQ1 block inactive and hERG rescue inactive.
`CCCn1c(SCC(=O)Nc2ccccc2C(=O)NC2CC2)n[nH]c1=O` gave KCNK3 inh inactive.
Screening COc1ccc(CCNC(=O)/C(C#N)=C/c2cccc(OCc3ccccc3)c2)cc1OC returned KCNK9 block inactive, KCNK3 inh inactive, Kir21 inh -4.4, KCNQ1 pot inactive, KCNQ1 block inactive and hERG rescue inactive.
C=CCn1c2ccccc2c2nnc(SCN3C(=O)c4ccccc4C3=O)nc21 was read as KCNK9 block inactive, KCNK3 inh inactive, Kir21 inh inactive, KCNQ1 pot inactive, KCNQ1 block 6 and hERG rescue inactive.
